Measurements from ChEMBL document CHEMBL3822431, “Hydroxychalcone inhibitors of Streptococcus mutans glucosyl transferases and biofilms as potential anticaries agents” (Bioorg Med Chem Lett, 2016).
The source made the active and inactive calls. The calls are words filed in the database; no cut-off is given here.

Columns and labels:
Streptococcus mutans [1] = assay: Inhibition of biofilm formation of Streptococcus mutans UA159 after 16 hrs by crystal violet staining based serial dilution method; format: functional, organism-based; conditions: Streptococcus mutans, UA159, 16 h
Summary of the method: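 S. mutans UA159 co-incubated with compound at various concentrations; biofilm quantified by crystal violet protocol, read at OD562.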

[2] = molecular target: T1, Glucosyltransferase-I (Streptococcus mutans serotype c (strain ATCC 700610 / UA159)) (UniProt P08987); assay: Inhibition of Wild-type Streptococcus mutans UA159 glucosyltransferase B at 50 uM by zymography
T1 sequence (whole entry): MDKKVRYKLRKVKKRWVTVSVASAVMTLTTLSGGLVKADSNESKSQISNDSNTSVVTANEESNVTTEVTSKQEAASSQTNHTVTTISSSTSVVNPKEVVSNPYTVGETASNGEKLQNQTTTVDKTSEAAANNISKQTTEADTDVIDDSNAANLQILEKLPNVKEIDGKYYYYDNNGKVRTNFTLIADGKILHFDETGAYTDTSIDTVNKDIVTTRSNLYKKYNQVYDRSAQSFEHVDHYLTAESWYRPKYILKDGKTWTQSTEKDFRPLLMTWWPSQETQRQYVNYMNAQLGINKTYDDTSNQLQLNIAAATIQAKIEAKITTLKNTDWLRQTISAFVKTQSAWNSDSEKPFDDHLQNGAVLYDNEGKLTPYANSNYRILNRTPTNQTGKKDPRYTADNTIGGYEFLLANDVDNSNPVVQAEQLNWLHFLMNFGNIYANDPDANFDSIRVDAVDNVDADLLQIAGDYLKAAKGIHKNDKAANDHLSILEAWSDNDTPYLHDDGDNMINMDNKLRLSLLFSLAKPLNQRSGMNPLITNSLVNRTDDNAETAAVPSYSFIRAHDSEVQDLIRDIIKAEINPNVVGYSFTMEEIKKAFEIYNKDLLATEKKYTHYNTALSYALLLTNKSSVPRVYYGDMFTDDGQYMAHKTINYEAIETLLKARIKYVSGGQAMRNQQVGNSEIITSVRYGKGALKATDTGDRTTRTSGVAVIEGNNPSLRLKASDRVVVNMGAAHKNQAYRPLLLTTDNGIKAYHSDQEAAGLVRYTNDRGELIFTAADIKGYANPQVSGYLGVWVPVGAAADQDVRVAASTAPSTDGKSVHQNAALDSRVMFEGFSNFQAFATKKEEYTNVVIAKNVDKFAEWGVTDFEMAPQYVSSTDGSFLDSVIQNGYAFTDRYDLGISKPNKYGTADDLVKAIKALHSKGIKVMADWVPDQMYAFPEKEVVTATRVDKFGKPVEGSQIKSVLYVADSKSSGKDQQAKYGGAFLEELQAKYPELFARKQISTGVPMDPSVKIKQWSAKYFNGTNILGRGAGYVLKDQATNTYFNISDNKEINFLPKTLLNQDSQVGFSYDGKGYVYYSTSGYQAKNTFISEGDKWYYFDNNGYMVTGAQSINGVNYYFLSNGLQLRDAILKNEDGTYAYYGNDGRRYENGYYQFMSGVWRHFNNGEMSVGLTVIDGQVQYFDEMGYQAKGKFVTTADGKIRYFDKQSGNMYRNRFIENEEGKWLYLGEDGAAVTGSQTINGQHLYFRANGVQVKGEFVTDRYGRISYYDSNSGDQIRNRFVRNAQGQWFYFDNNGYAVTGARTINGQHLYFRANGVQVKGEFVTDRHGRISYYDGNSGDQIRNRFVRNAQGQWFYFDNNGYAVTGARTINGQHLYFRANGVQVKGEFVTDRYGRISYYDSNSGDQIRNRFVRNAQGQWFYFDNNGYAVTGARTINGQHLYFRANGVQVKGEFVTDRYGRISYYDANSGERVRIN
Summary of the method: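 Compound (50 µM) added to overnight S. mutans UA159 wild-type cultures; Gtfs concentrated from supernatants, run on duplicate SDS-PAGE; second gel used for zymogram, glucan band intensity taken as Gtf activity.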

[3] = molecular target: T1, Glucosyltransferase-I (Streptococcus mutans serotype c (strain ATCC 700610 / UA159)); assay: Inhibition of Wild-type Streptococcus mutans UA159 glucosyltransferase B at 50 uM by coomassie blue staining based SDS-PAGE method
Summary of the method: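 Compound (50 µM) added to overnight S. mutans UA159 wild-type cultures; Gtfs collected and concentrated from supernatants, run on SDS-PAGE in duplicate; one gel Coomassie blue stained for protein levels.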

Streptococcus mutans [4] = assay: Selectivity index, ratio of growth inhibition IC50 for Streptococcus mutans UA159 to biofilm inhibition IC50 for Streptococcus mutans UA159
Streptococcus mutans [5] = assay: Inhibition of Gfp tagged Streptococcus mutans UA159 colony formation in guts of sucrose-dependent Drosophila colonization model at 50 uM measured 7 days post infection by fluorescent microscopy; format: functional, organism-based
Summary of the method: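 Drosophila fed Gfp-tagged S. mutans with compound at 50 µM; DMSO as negative control, ΔgtfB mutant as biofilm-defective comparator; gut fluorescence examined by fluorescent microscopy 7 days after infection.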

IC50 (Streptococcus mutans [1]) [µM]	inhibition [2]	inhibition [3]	Compound	Ratio IC50 (Streptococcus mutans [4])	inhibition (Streptococcus mutans [5])
77	Active	Active	O=C(/C=C\c1ccc(O)cc1O)c1ccc(O)cc1	10.1	–
–	Active	Active	O=C(/C=C/c1cc(O)c(O)cc1O)c1ccccc1O (stereo in doubt; 18c)	–	–
–	Active	Active	O=C(/C=C/c1ccc(O)cc1O)c1cccc(O)c1 (stereo in doubt; 9a)	–	Active

The next lines start with the compound.

Compound	IC50 (Streptococcus mutans [1]) [µM]	inhibition [2]	inhibition [3]	Ratio IC50 (Streptococcus mutans [4])	inhibition (Streptococcus mutans [5])
O=C(/C=C/c1ccc(O)cc1O)c1ccc(O)cc1	162	Active	Active	6.6	–
O=C(/C=C\c1ccc(O)cc1O)c1cccc(O)c1	44	Active	Active	10.6	Active
